Source: ChEMBL document CHEMBL1129319, “Design and synthesis of new linear and cyclic bradykinin antagonists” (J Med Chem, 1996)
Activity calls are given as the source filed them. The calls are words filed in the database; no cut-off is given here. Numbered stars: 1 amine (or outer) side, 2 acyl side, 3 side chain; on linkers, the order of the positions; unused ones are H or OH. Square brackets hold non-standard residues; d marks the D form. Peptide text beside a SMILES is read from it. * marks the point of attachment. ξ: configuration not given here. X1 = NC(N)=NCCC[C@@H](NC(=O)[C@H](Cc1ccccc1)NC(=O)N1CCC[C@H]1C(=O)[C@H](CO)N*)C(=O)O; Pentanoyl(5-guanidino) = NC(N)=NCCCCC(=O)*; Butanoyl(4-guanidino) = N=C(N)NCCCC(=O)*; Oic(3aξ,7aξ) = O=C(O)[C@@H]1CC2CCCCC2N1; NH(CH2)9CO = O=C(CCCCCCCCCN[*:1])[*:2]; Tic = O=C(O)[C@@H]1Cc2ccccc2CN1; 2Thi = N[C@@H](Cc1cccs1)C(=O)O; X2 = N=C(N)NCCCCCC(=O)*; GABA = NCCCC(=O)O

Legend:
B2 bradykinin receptor = target: T1, B2 bradykinin receptor (Oryctolagus cuniculus, UniProt Q28642); assay: In vitro antagonistic activity against kinin-induced rabbit jugular vein contraction.; type: functional; conditions: for Kb: read-out: pA2 (converted)
T1 sequence (Q28642 whole entry): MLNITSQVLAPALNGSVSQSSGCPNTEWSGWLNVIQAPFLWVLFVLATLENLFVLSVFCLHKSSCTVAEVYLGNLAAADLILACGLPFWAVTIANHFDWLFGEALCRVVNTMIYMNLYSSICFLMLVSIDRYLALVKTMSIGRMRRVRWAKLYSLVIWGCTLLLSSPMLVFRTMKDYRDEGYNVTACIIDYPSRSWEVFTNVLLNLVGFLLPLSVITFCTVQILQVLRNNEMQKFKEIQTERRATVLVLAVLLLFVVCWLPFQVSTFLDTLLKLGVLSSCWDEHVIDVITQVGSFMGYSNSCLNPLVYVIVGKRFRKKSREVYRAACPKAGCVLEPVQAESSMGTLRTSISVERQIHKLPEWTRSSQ
Procedure, shortened: (§1)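 Rabbit jugular vein rings (B2 tissue), reference KCl 60 mM contraction then 45 min rest; antagonist, usually 10-7, 10^-6 and 10^-5 M, incubated 45 min before cumulative bradykinin; one curve per ring; pA2 by Tallarida's method with Schild slope constrained to unity, or pKB from EC50 ratio when activity appeared only at 10^-5 M.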

[1] = target: T2, B2 bradykinin receptor (Homo sapiens) (UniProt P30411); assay: Antagonistic activity against bradykinin B2 receptor as human umbilical vein contraction; type: functional, tissue-based
T2 sequence (whole entry): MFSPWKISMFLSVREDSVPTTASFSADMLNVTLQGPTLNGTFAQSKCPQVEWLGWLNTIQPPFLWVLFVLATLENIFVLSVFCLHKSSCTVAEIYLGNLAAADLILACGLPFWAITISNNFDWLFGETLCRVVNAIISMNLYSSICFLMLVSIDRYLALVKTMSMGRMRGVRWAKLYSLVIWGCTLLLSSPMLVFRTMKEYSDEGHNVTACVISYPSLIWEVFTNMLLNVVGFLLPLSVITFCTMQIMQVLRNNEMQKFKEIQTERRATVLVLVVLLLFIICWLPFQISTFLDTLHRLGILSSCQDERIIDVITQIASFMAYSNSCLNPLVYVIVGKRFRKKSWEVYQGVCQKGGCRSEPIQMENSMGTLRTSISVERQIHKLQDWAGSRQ
Procedure, shortened: (§2)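 Endothelium-denuded human umbilical vein rings in Krebs (37 °C, 95% O2/5% CO2, pH 7.40), 2-4 g load, pretreated with indomethacin 5 × 10^-6 M and L-nitroarginine 10^-4 M; antagonist incubated 45 min before a single cumulative bradykinin curve per ring; isometric contraction as % of KCl (60 mM) reference; pKB from KB = [Ant]/(concentration ratio − 1).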

[2] = target: T3, B2 bradykinin receptor (Oryctolagus cuniculus) (UniProt Q28642); assay: In vitro antagonistic activity against kinin-induced rabbit jugular vein contraction by bradykinin B2 receptor; in = inactive at 10e-5M.; type: functional; procedure, shortened: as §1
T3 sequence (whole entry): T1 sequence (Q28642 whole entry)

[3] = target: T2, B2 bradykinin receptor (Homo sapiens); assay: Antagonistic activity against bradykinin B2 receptor as human umbilical vein contraction; in = inactive at 10e-5M; type: functional, tissue-based; procedure, shortened: as §2
[4] = target: T3, B2 bradykinin receptor (Oryctolagus cuniculus); assay: In vitro antagonistic activity against kinin-induced rabbit jugular vein contraction by bradykinin B2 receptor; in = inactive at 10e-5M; type: functional; procedure, shortened: as §1

NC(N)=NCCC[C@H](NC(=O)[C@@H]1CC2CCCCC2N1C(=O)[C@@H]1Cc2ccccc2CN1C(=O)[C@H](CO)NC(=O)[C@@H](N)Cc1ccccc1)C(=O)O (some centres undefined) (H-FS[Tic][Oic(3aξ,7aξ)]R-OH)
Kb (B2 bradykinin receptor): 912 nM

N=C(N)NCCCCC(=O)N[C@@H](Cc1cccs1)C(=O)N1Cc2ccccc2C[C@H]1C(=O)N1C2CCCCC2C[C@H]1C(=O)N[C@@H](CCCNC(=N)N)C(=O)O (some centres undefined) ({Pentanoyl(5-guanidino)}-[2Thi][Tic][Oic(3aξ,7aξ)]R-OH)
Kb (B2 bradykinin receptor): 3020 nM

N=C(N)NCCC[C@@H]1NC(=O)[C@@H]2CC3CCCCC3N2C(=O)[C@H]2Cc3ccccc3CN2C(=O)[C@H](CO)NC(=O)[C@H](c2ccccc2)NC(=O)CCCNC1=O (some centres undefined)
Kb (B2 bradykinin receptor): 537 nM

N=C(N)NCCC[C@@H]1NC(=O)[C@@H]2CC3CCCCC3N2C(=O)[C@H]2Cc3ccccc3CN2C(=O)[C@H](Cc2cccs2)NC(=O)CNC1=O (some centres undefined)
Kb (B2 bradykinin receptor): 40.7 nM
pKb [1]: 4.93

C[C@@H]1NC(=O)CNC(=O)[C@H](CCCN=C(N)N)NC(=O)[C@@H]2CC3CCCCC3N2C(=O)[C@H]2Cc3ccccc3CN2C1=O (some centres undefined)
Kb (B2 bradykinin receptor): 240 nM

NCC(=O)N[C@@H](Cc1cccs1)C(=O)N1Cc2ccccc2C[C@H]1C(=O)N1C2CCCCC2C[C@H]1C(=O)N[C@@H](CCCN=C(N)N)C(=O)O (some centres undefined) (H-G[2Thi][Tic][Oic(3aξ,7aξ)]R-OH)
pA2 [2]: inactive
pKb [1]: 4.79

C[C@@H]1NC(=O)[C@H](Cc2cccs2)NC(=O)CCCNC(=O)[C@H](CCCN=C(N)N)NC(=O)[C@@H]2CC3CCCCC3N2C(=O)[C@H]2Cc3ccccc3CN2C1=O (some centres undefined)
Kb (B2 bradykinin receptor): 63.1 nM

N=C(N)NCCC[C@@H]1NC(=O)[C@@H]2CC3CCCCC3N2C(=O)[C@H]2Cc3ccccc3CN2C(=O)[C@H](Cc2cccs2)NC(=O)CCCNC1=O (some centres undefined)
pKb [3]: inactive
Kb (B2 bradykinin receptor): 324 nM

C[C@@H]1NC(=O)[C@H](Cc2c[nH]c3ccccc23)NC(=O)CCCNC(=O)[C@H](CCCN=C(N)N)NC(=O)[C@@H]2CC3CCCCC3N2C(=O)[C@H]2Cc3ccccc3CN2C1=O (some centres undefined)
Kb (B2 bradykinin receptor): 490 nM

N=C(N)NCCC[C@H](NC(=O)[C@@H]1CC2CCCCC2N1C(=O)[C@@H]1Cc2ccccc2CN1C(=O)[C@H](CO)NC(=O)[C@@H]1Cc2ccccc2CN1)C(=O)O (some centres undefined) (H-[Tic]S[Tic][Oic(3aξ,7aξ)]R-OH)
pA2 [4]: inactive

NCCCC[C@@H]1NC(=O)[C@H](CCCN=C(N)N)NC(=O)[C@@H]2C[C@@H]3CCCC[C@@H]3N2C(=O)[C@H]2Cc3ccccc3CN2C(=O)[C@H](Cc2cccs2)NC1=O
pA2 (B2 bradykinin receptor): 6.84

N=C(N)NCCC[C@@H]1NC(=O)[C@@H]2CC3CCCCC3N2C(=O)[C@H]2Cc3ccccc3CN2C(=O)[C@H](CO)NC(=O)[C@@H]2Cc3ccccc3CN2C(=O)CCCNC1=O (some centres undefined)
Kb (B2 bradykinin receptor): 437 nM

CN1CC(=O)N[C@@H](Cc2cccs2)C(=O)N2Cc3ccccc3C[C@@H]2C(=O)N2C3CCCCC3C[C@H]2C(=O)N[C@@H](CCCN=C(N)N)C1=O (some centres undefined)
Kb (B2 bradykinin receptor): 219 nM

NC(N)=NCCC[C@H](NC(=O)[C@@H]1CC2CCCCC2N1C(=O)[C@@H]1Cc2ccccc2CN1C(=O)[C@H](CO)NC(=O)[C@@H](N)Cc1cccs1)C(=O)O (some centres undefined) (H-[2Thi]S[Tic][Oic(3aξ,7aξ)]R-OH)
pA2 [4]: inactive

NCCCC(=O)N[C@@H](Cc1ccccc1)C(=O)N1Cc2ccccc2C[C@H]1C(=O)N1C2CCCCC2C[C@H]1C(=O)N[C@@H](CCCN=C(N)N)C(=O)O (some centres undefined) (H-[GABA]F[Tic][Oic(3aξ,7aξ)]R-OH)
Kb (B2 bradykinin receptor): 363 nM

N=C(N)NCCCC(=O)N[C@@H](Cc1cccs1)C(=O)N1Cc2ccccc2C[C@H]1C(=O)N1C2CCCCC2C[C@H]1C(=O)N[C@@H](CCCNC(=N)N)C(=O)O (some centres undefined) ({Butanoyl(4-guanidino)}-[2Thi][Tic][Oic(3aξ,7aξ)]R-OH)
pA2 [2]: inactive

NC(N)=NCCC[C@H](NC(=O)[C@@H](Cc1ccccc1)NC(=O)[C@@H](N)CCCN=C(N)N)C(=O)N1CCC[C@H]1C(=O)N1CCC[C@H]1C(=O)NCC(=O)N[C@@H](Cc1ccccc1)C(=O)N[C@@H](CO)C(=O)[C@@H]1CCCN1C(=O)N[C@@H](Cc1ccccc1)C(=O)N[C@H](CCCN=C(N)N)C(=O)O (H-R[dF]RPPGF-X1)
pKb [1]: 5.16

C[C@@H]1NC(=O)[C@@H](Cc2ccccc2)NC(=O)CCCNC(=O)[C@H](CCCN=C(N)N)NC(=O)[C@@H]2CC3CCCCC3N2C(=O)[C@H]2Cc3ccccc3CN2C1=O (some centres undefined)
pA2 [2]: inactive

C[C@@H]1NC(=O)CCCNC(=O)[C@H](CCCN=C(N)N)NC(=O)[C@@H]2CC3CCCCC3N2C(=O)[C@H]2Cc3ccccc3CN2C(=O)[C@H](CO)NC1=O (some centres undefined)
Kb (B2 bradykinin receptor): 309 nM

NCCCCCCCCCC(=O)N[C@@H](Cc1cccs1)C(=O)N1Cc2ccccc2C[C@H]1C(=O)N1C2CCCCC2C[C@H]1C(=O)N[C@@H](CCCN=C(N)N)C(=O)O (some centres undefined) ({NH(CH2)9CO}-[2Thi][Tic][Oic(3aξ,7aξ)]R-OH)
Kb (B2 bradykinin receptor): 468 nM

NCCCC(=O)N[C@@H](Cc1cccs1)C(=O)N1Cc2ccccc2C[C@H]1C(=O)N1C2CCCCC2C[C@H]1C(=O)N[C@@H](CCCN=C(N)N)C(=O)O (some centres undefined) (H-[GABA][2Thi][Tic][Oic(3aξ,7aξ)]R-OH)
pKb [3]: inactive
Kb (B2 bradykinin receptor): 251 nM

N=C(N)NCCC[C@@H]1NC(=O)[C@H](CCCNC(=N)N)NC(=O)[C@@H]2CC3CCCCC3N2C(=O)[C@H]2Cc3ccccc3CN2C(=O)[C@H](Cc2cccs2)NC1=O (some centres undefined)
Kb (B2 bradykinin receptor): 75.9 nM

NCC(=O)N[C@@H](Cc1ccccc1)C(=O)N1Cc2ccccc2C[C@H]1C(=O)N1C2CCCCC2C[C@H]1C(=O)N[C@@H](CCCN=C(N)N)C(=O)O (some centres undefined) (H-GF[Tic][Oic(3aξ,7aξ)]R-OH)
pKb [3]: inactive
Kb (B2 bradykinin receptor): 851 nM

NC(N)=NCCC[C@@H]1NC(=O)[C@@H]2CC3CCCCC3N2C(=O)[C@H]2Cc3ccccc3CN2C(=O)[C@H](CO)NC(=O)[C@H](Cc2cccs2)NC(=O)CCNC1=O (some centres undefined)
Kb (B2 bradykinin receptor): 75.9 nM

N=C(N)NCCC[C@@H]1NC(=O)[C@@H]2CC3CCCCC3N2C(=O)[C@H]2Cc3ccccc3CN2C(=O)[C@H](Cc2ccccc2)NC(=O)CNC1=O (some centres undefined)
Kb (B2 bradykinin receptor): 117 nM
pKb [1]: 5.13

N=C(N)NCCCCCC(=O)N[C@@H](Cc1cccs1)C(=O)N1Cc2ccccc2C[C@H]1C(=O)N1C2CCCCC2C[C@H]1C(=O)N[C@@H](CCCNC(=N)N)C(=O)O (some centres undefined) (X2-[2Thi][Tic][Oic(3aξ,7aξ)]R-OH)
Kb (B2 bradykinin receptor): 3390 nM

N=C(N)NCCC[C@@H]1NC(=O)[C@@H]2CC3CCCCC3N2C(=O)[C@H]2Cc3ccccc3CN2C(=O)[C@H](CO)NC(=O)[C@H](Cc2cccs2)NC(=O)CCCNC1=O (some centres undefined)
Kb (B2 bradykinin receptor): 45.7 nM

NC(N)=NCCC[C@H](NC(=O)[C@@H]1CC2CCCCC2N1C(=O)[C@@H]1Cc2ccccc2CN1C(=O)[C@H](Cc1cccs1)NC(=O)[C@@H](N)CCCN=C(N)N)C(=O)O (some centres undefined) (H-R[2Thi][Tic][Oic(3aξ,7aξ)]R-OH)
Kb (B2 bradykinin receptor): 794 nM
